Assays:
[1] = Permeability from apical to basolateral side of human Caco2 cells at 3 uM; type: ADME, cell-based; details: Caco-2, read-out: permeability
Outline: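 Caco-2 monolayers: apical-to-basolateral permeability was measured at pH 6.5 and reported in nm/s.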

[2] = Half life in mouse liver microsomes at 0.5 uM at pH 7.4 in presence of NADPH; type: ADME, Microsome
Outline: (§1)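 Liver microsomal stability was measured with 0.5 µM compound and 1.0 mg/mL microsomal protein, in 1.0 mM NADPH, 100 mM NaPi and 5.0 mM MgCl₂, at pH 7.4 and 37 °C. Half-life was determined.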

[3] = Half life in cynomolgus monkey liver microsomes at 0.5 uM at pH 7.4 in presence of NADPH; type: ADME, Macaca fascicularis, Microsome; outline: as §1
[4] = Half life in human liver microsomes at 0.5 uM at pH 7.4 in presence of NADPH; type: ADME, Microsome; outline: as §1
[5] = Half life in dog liver microsomes at 0.5 uM at pH 7.4 in presence of NADPH; type: ADME, Canis lupus familiaris, Microsome; outline: as §1
[6] = Half life in rat liver microsomes at 0.5 uM at pH 7.4 in presence of NADPH; type: ADME, Microsome; outline: as §1

Row | SMILES | Papp A→B at 3 µM [1] [×10⁻⁶ cm/s] | half-life at 0.5 µM [2] [min] | half-life at 0.5 µM [3] [min] | half-life at 0.5 µM [4] [min] | half-life at 0.5 µM [5] [min] | half-life at 0.5 µM [6] [min]
1 | O=C(CN1CCC[C@H](NS(=O)(=O)c2ccc3cc(Cl)ccc3c2)C1=O)N1C[C@@H]2C[C@H](C1)c1cccc(=O)n1C2 | 2.5 | < 2 | < 2 | < 2 | < 2 | < 2
2 | NC(=O)C(=O)N1CC2CC(CN(C(=O)CN3CCC[C@H](NS(=O)(=O)c4ccc5cc(Cl)ccc5c4)C3=O)C2)C1 | < 1.5 |  |  |  |  | 
3 | CS(=O)(=O)N1CC2CC(CN(C(=O)CN3CCC[C@H](NS(=O)(=O)c4ccc5cc(Cl)ccc5c4)C3=O)C2)C1 | < 1.5 |  |  |  |  | 
4 | O=C(CN1CCC[C@H](NS(=O)(=O)c2ccc3cc(Cl)ccc3c2)C1=O)N1CC2CC(C1)CN(C(=O)C1CCNCC1)C2 | < 1.5 |  |  |  |  | 
5 | Nc1[nH]ncc1C(=O)N1CC2CC(CN(C(=O)CN3CCC[C@H](NS(=O)(=O)c4ccc5cc(Cl)ccc5c4)C3=O)C2)C1 | < 1.5 |  |  |  |  | 

The next lines start with the values.

Row | Papp A→B at 3 µM [1] [×10⁻⁶ cm/s] | half-life at 0.5 µM [2] [min] | half-life at 0.5 µM [3] [min] | half-life at 0.5 µM [4] [min] | half-life at 0.5 µM [5] [min] | half-life at 0.5 µM [6] [min] | SMILES
6 | < 1.5 |  |  |  |  |  | O=C(CN1CCC[C@H](NS(=O)(=O)c2ccc3cc(Cl)ccc3c2)C1=O)N1CC2CNCC(C2)C1
7 | 7.3 | < 2 | < 2 | < 2 | < 2 | < 2 | CC(=O)N1CC2CC(C1)CN(C(=O)CN1CCC[C@H](NS(=O)(=O)c3ccc4cc(Cl)ccc4c3)C1=O)C2
8 | < 1.5 |  |  |  |  |  | NC(=O)N1CC2CC(C1)CN(C(=O)CN1CCC[C@H](NS(=O)(=O)c3ccc4cc(Cl)ccc4c3)C1=O)C2

From ChEMBL document CHEMBL1921791, “Arylsulfonamidopiperidone derivatives as a novel class of factor Xa inhibitors” (Bioorg Med Chem Lett, 2011)
